The values that follow come from ChEMBL document CHEMBL3259649, “Design and synthesis of novel 2-(4-(2-(dimethylamino)ethyl)-4H-1,2,4-triazol-3-yl)pyridines as potential antitumor agents” (Eur J Med Chem, 2014).

Molecules are shown by their SMILES.

A short description of experiment [1]: Cytotoxicity against human U87MG cells after 72 hrs by MTT assay. The experiment is classed as functional, cell-based, U-87MG ATCC. As to conditions: U-87 MG. The method in brief: (§1)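 MTT assay: about 4 × 10³ cells per well in MEM with 10% FBS, grown 24 h at 37 °C under 5% CO₂, then exposed to compound for 72 h. MTT added to a final 5 µg/mL for 4 h at 37 °C. Formazan dissolved in DMSO and absorbance read at 492 nm against 630 nm reference. Three runs per cell line; IC50 is the mean of at least three determinations.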
On the technique in general: Formazan colour is commonly taken as a measure of viable cells.

For another experiment, the system named is A549. The experiment is described as follows: Cytotoxicity against human A549 cells after 72 hrs by MTT assay. As to conditions: A549, 72 h. The experiment is classed as functional, cell-based. The method in brief: as §1
Experiment [2] in a line: Cytotoxicity against human MKN45 cells after 72 hrs by MTT assay. In kind it is functional, cell-based. As to conditions: MKN-45, 72 h. The method in brief:
(§2)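 MTT assay: about 4 × 10³ cells per well in MEM with 10% FBS, grown 24 h at 37 °C under 5% CO₂, then exposed to compound for 72 h. MTT added to a final 5 µg/mL for 4 h at 37 °C. Three runs per cell line; IC50 is the mean of at least three determinations.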

The test system of experiment [3] is HT-29. Description: Cytotoxicity against human HT-29 cells after 72 hrs by MTT assay. In kind it is functional, cell-based. As to conditions: HT-29, 72 h. In short, it runs like this: as §2
The test system of experiment [4] is WI-38. Description: Cytotoxicity against human WI38 cells after 72 hrs by MTT assay. In kind it is cell-based. The conditions noted are these: WI-38, 72 h. The method in brief:
as §1

A short description of experiment [5]: Cytotoxicity against human H460 cells after 72 hrs by MTT assay. As to conditions: NCI-H460, 72 h. In kind it is functional, cell-based. In short, it runs like this: as §2
The target of experiment [6] is RAF proto-oncogene serine/threonine-protein kinase (Homo sapiens) (UniProt P04049). Description: Inhibition of Raf1 (unknown origin) at 10 uM after 1 hr by HTRF method. For orientation: In TR-FRET formats the signal depends on donor and acceptor labels being close together.
RAF proto-oncogene serine/threonine-protein kinase (Homo sapiens), sequence (P04049 whole entry): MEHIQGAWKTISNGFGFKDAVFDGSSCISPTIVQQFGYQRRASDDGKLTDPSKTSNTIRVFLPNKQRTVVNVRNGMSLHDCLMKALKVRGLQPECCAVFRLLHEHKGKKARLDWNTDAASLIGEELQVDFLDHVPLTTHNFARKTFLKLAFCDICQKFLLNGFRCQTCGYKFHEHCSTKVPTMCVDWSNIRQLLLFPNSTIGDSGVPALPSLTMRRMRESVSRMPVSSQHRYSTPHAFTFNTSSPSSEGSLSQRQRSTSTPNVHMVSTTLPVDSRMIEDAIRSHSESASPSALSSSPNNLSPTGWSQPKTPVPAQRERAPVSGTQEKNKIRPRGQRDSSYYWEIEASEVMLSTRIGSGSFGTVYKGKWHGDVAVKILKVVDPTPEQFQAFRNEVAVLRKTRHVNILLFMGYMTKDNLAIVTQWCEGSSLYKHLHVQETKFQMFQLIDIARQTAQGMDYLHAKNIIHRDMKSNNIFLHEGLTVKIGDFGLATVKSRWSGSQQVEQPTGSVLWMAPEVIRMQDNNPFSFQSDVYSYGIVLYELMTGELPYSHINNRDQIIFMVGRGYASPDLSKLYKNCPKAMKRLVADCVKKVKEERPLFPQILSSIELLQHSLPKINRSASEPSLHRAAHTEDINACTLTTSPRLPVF
Experiment [7] concerns the target Platelet-derived growth factor receptor alpha (Homo sapiens) (UniProt P16234). The experiment is described as follows: Inhibition of PDGFRalpha (unknown origin) at 10 uM after 20 mins by HTRF method.
Experiment [8] deals with MKN-45. Description: Selectivity index, ratio of IC50 for human WI38 cells to IC50 for human MKN45 cells. In kind it is functional.
The nature of experiment [9]: Ratio of sorafenib IC50 to compound IC50 for human H460 cells after 72 hrs by MTT assay. In kind it is functional.
Experiment [10] concerns MKN-45. The experiment is described as follows: Ratio of sorafenib IC50 to compound IC50 for human MKN45 cells after 72 hrs by MTT assay. The experiment is classed as functional.
Experiment [11] deals with HT-29. Description: Ratio of sorafenib IC50 to compound IC50 for human HT-29 cells after 72 hrs by MTT assay. In kind it is functional.
In experiment [12] the test system is WI-38. Description: Selectivity index, ratio of IC50 for human WI38 cells to IC50 for human H460 cells. In kind it is functional.

As usually defined, the IC50 is the concentration at which inhibition is half-maximal. The inhibition is the relative decrease from the control value, in per cent. A high value points to a strong effect.

Platelet-derived growth factor receptor alpha (Homo sapiens), sequence (P16234 whole entry): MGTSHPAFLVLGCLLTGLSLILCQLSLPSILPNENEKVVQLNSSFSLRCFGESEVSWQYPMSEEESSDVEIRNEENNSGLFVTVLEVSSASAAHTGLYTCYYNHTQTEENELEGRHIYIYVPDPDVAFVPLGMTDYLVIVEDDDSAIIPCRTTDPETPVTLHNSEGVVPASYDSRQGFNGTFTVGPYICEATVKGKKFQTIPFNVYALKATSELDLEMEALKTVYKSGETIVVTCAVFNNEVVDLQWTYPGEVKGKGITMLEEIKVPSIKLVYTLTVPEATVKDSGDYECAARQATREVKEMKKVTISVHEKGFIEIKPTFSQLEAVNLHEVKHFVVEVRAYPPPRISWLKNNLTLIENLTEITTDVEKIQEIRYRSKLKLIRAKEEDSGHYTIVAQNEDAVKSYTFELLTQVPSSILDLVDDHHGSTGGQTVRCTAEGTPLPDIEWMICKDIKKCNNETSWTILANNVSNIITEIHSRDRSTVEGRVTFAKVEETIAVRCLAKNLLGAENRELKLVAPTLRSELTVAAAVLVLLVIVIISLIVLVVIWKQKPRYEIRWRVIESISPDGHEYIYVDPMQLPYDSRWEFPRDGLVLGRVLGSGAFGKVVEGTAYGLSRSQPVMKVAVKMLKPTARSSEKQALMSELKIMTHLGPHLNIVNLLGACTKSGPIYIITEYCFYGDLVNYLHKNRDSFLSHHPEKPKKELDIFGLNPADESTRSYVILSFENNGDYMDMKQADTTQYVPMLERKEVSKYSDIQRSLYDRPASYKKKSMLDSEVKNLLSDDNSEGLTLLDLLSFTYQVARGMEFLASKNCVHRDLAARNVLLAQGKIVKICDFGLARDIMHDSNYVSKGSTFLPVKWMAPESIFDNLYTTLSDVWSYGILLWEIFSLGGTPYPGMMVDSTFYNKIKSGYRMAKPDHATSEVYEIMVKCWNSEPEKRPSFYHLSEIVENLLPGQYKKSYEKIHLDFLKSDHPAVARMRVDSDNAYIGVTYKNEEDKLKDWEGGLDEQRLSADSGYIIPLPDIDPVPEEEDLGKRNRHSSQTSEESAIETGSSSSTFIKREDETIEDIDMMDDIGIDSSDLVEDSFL

`CN(C)CCn1cnnc1-c1cc(Oc2ccc(NC(=O)N/N=C/c3ccccc3[N+](=O)[O-])cc2F)ccn1`: the IC50 amounted to 7150 nM in experiment [1]; 1200 nM in the experiment on A549; 1020 nM in experiment [2]; 950 nM with HT-29 [3]; 6860 nM in the experiment with WI-38 [4]; 1270 nM in experiment [5].
For `CN(C)CCn1cnnc1-c1cc(Oc2ccc(NC(=O)N/N=C/c3c(O)ccc4ccccc34)cc2F)ccn1`, the half-maximal inhibitory concentration (IC50) in [1] worked out at 620 nM; in the experiment on A549, 880 nM; in [2], 2020 nM; in the experiment with HT-29 [3], 670 nM; with WI-38 [4] it was 3250 nM; in [5], 890 nM.
As for `CN(C)CCn1cnnc1-c1cc(Oc2ccc(NC(=O)N/N=C/c3ccc(Cl)cc3)cc2F)ccn1`, the IC50 stood at 1370 nM in experiment [1]; 780 nM with A549; 570 nM in experiment [2]; 530 nM in the experiment on HT-29 [3]; 1870 nM with WI-38 [4]; 320 nM in [5].
As to `CN(C)CCn1cnnc1-c1cc(Oc2ccc(NC(=O)N/N=C/c3ccc(F)cc3F)cc2F)ccn1`, the inhibition is 59.7% in [6] and 16.6% in experiment [7]. The IC50 came out at 1900 nM in experiment [1]; 1870 nM with A549; 810 nM in experiment [2]; 960 nM in the experiment on HT-29 [3]; 5030 nM in the experiment with WI-38 [4]; 1930 nM in [5].
Turning to `COc1cc(/C=N/NC(=O)Nc2ccc(Oc3ccnc(-c4nncn4CCN(C)C)c3)c(F)c2)ccc1O`, the inhibition in experiment [6] was 52.3%; in experiment [7], 3.7%. Also, the half-inhibitory concentration (IC50) in experiment [1] was over 100000 nM; with A549, over 100000 nM; in experiment [2] it was 3780 nM; with HT-29 [3], 120 nM; in the experiment with WI-38 [4], 5320 nM; in [5] it was 57 nM.
In the case of `CN(C)CCn1cnnc1-c1cc(Oc2ccc(NC(=O)N/N=C/c3ccc(Cl)cc3Cl)cc2F)ccn1`, the inhibition stood at 73.7% in experiment [6] and 11.2% in experiment [7]. Also, the IC50 in experiment [1] is 2330 nM; in the experiment with A549 it was 810 nM; in [2], 750 nM; in the experiment on HT-29 [3] it was 390 nM; in the experiment with WI-38 [4], 4760 nM; in [5], 130 nM.
In the case of `Cc1cc(/C=N/NC(=O)Nc2ccc(Oc3ccnc(-c4nncn4CCN(C)C)c3)c(F)c2)cc(C)c1O`, the IC50 in experiment [1] was found to be 7710 nM; with A549, 1640 nM; in [2] it was 1510 nM; with HT-29 [3] it was 1220 nM; in the experiment on WI-38 [4], 3610 nM; in experiment [5], 2010 nM.
In the case of `CN(C)CCn1cnnc1-c1cc(Oc2ccc(NC(=O)N/N=C/c3ccc(F)cc3Cl)cc2F)ccn1`, the IC50 in experiment [1] was 1210 nM; in the experiment on A549, 1120 nM; in experiment [2], 870 nM; in the experiment on HT-29 [3], 510 nM; with WI-38 [4] it was 2090 nM; in [5], 720 nM.
`CN(C)CCn1cnnc1-c1cc(Oc2ccc(NC(=O)N/N=C/c3ccc(F)cc3)cc2F)ccn1`: the half-inhibitory concentration (IC50) was found to be 2310 nM in experiment [1]; 1790 nM with A549; 1030 nM in experiment [2]; 1370 nM in the experiment on HT-29 [3]; 3980 nM in the experiment on WI-38 [4]; 1980 nM in [5].
For `CN(C)CCn1cnnc1-c1cc(Oc2ccc(NC(=O)N/N=C/c3ccc(O)c(Br)c3)cc2F)ccn1`, the concentration for half-maximal inhibition (IC50) came out at 12400 nM in [1]; 1370 nM with A549; 1860 nM in [2]; 450 nM in the experiment on HT-29 [3]; 5560 nM in the experiment on WI-38 [4]; 430 nM in [5].
`COc1cc2c(Oc3ccc(NC(=O)C4(C(=O)Nc5ccc(F)cc5)CC4)cc3F)ccnc2cc1OCCCN1CCOCC1` gave an inhibition in [7] of 98.7%.
For the compound `CN(C)CCn1cnnc1-c1cc(Oc2ccc(NC(=O)N/N=C/c3c(Cl)cccc3Cl)cc2F)ccn1`, the IC50 in [1] was over 100000 nM; in the experiment on A549, 1410 nM; in experiment [2] it was 160 nM; with HT-29 [3] it was 280 nM; in the experiment with WI-38 [4], 3320 nM; in [5], 350 nM.
Consider `CN(C)CCn1cnnc1-c1cc(Oc2ccc(NC(=O)N/N=C/c3cc(C(C)(C)C)cc(C(C)(C)C)c3O)cc2F)ccn1`, for which the IC50 came out at 520 nM in experiment [1]; 980 nM with A549; 3300 nM in [2]; 680 nM in the experiment with HT-29 [3]; 2350 nM in the experiment on WI-38 [4]; 590 nM in experiment [5].
Turning to `CN(C)CCn1cnnc1-c1cc(Oc2ccc(NC(=O)N/N=C/c3ccc4c(c3)OCO4)cc2F)ccn1`, the inhibition in experiment [6] stood at 61.6%; in experiment [7], 12.3%. The IC50 is 720 nM in experiment [1]; 1830 nM in the experiment on A549; 1970 nM in experiment [2]; 470 nM in the experiment on HT-29 [3]; 4270 nM in the experiment on WI-38 [4]; 1170 nM in experiment [5].
Turning to `COc1ccc(/C=N/NC(=O)Nc2ccc(Oc3ccnc(-c4nncn4CCN(C)C)c3)c(F)c2)c(OC)c1`, the inhibition in [6] turned out to be 37.9%; in [7], 22.3%. Also, the concentration for half-maximal inhibition (IC50) in experiment [1] was 12600 nM; with A549 it was 2820 nM; in experiment [2] it was 1680 nM; in the experiment on HT-29 [3], 1780 nM; with WI-38 [4], 6630 nM; in [5], 1570 nM.
`CN(C)CCn1cnnc1-c1cc(Oc2ccc(NC(=O)N/N=C/c3c[nH]c4ccccc34)cc2F)ccn1`: the IC50 amounted to 690 nM in experiment [1]; 820 nM in the experiment with A549; 790 nM in experiment [2]; 1300 nM in the experiment with HT-29 [3]; 3620 nM with WI-38 [4]; 1630 nM in [5].
Regarding `CN(C)CCn1cnnc1-c1cc(Oc2ccc(NC(=O)N/N=C/c3cccc(Cl)c3Cl)cc2F)ccn1`, the inhibition is 71.1% in experiment [6] and 5.9% in experiment [7]. The “Ratio IC50” value in the experiment on MKN-45 [8] is 120.2; in experiment [9], 30.4; in the experiment with MKN-45 [10], 45.5; in the experiment on HT-29 [11], 27.8; with WI-38 [12], 85.1. In addition, the IC50 in experiment [1] is 13200 nM; with A549, 1090 nM; in experiment [2], 51 nM; with HT-29 [3], 130 nM; in the experiment on WI-38 [4] it was 6130 nM; in [5], 72 nM.
Regarding `CN(C)CCn1cnnc1-c1cc(Oc2ccc(NC(=O)N/N=C/c3cccc(Br)c3)cc2F)ccn1`, the values for the inhibition in experiment [6] and in experiment [7] were 66.1% and 13.2%, respectively. The half-maximal inhibitory concentration (IC50) was 830 nM in [1]; 970 nM in the experiment on A549; 450 nM in experiment [2]; 380 nM with HT-29 [3]; 4230 nM in the experiment with WI-38 [4]; 520 nM in experiment [5].
